# Hits are enriched below; roughly 2.5% of the tested compounds scored in any of these assays.
# Rin1 Abl inh = inhibitors of Rin1-Abl protein binding, primary screen, biochemical, TR-FRET | 360,000 tested, 0.4% active | inhibition, % at 7.35 µM; in the data active = inhibition above about 5%, passing the limit was not always enough
# Beta2AR agonist = beta2AR agonists driving receptor internalization, primary screen, cell-based, FAP fluorogen, flow cytometry. AID 504454, 2011. Am2.2-beta2AR cells. response, % (test concentration not listed). 340,000 tested, 0.43% active. Beta-2 adrenergic receptor (Homo sapiens), P07550;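 active = response above a set limit, near 3 SD of response in nonfluorescent compounds, cut at about 42% in these data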
# ABHD5 PLIN5 PPI = ABHD5-PLIN5 interaction inhibitors, primary screen, cell lysate, split luciferase complementation, luminescence; Perilipin-5 (Homo sapiens) + 1-acylglycerol-3-phosphate O-acyltransferase ABHD5 (Homo …; 360,000 tested, 0.78% active; Split G. princeps luciferase complementation, 4 h; AID 602281, 2012; inhibition, % at 4 µM;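 active = inhibition above the mean inhibition across every tested compound plus 3 SD, cut at about 22% in these data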;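 also: 0% = DMSO only wells and the 100% control is not disclosed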
# MBD2 DNA inh = inhibitors of MBD2 binding to methylated DNA, primary screen, biochemical, TR-FRET, DNA-binding domain, human | AID 686964, 2013 | inhibition, % at 4.4 µM | 370,000 tested, 0.31% active | Methyl-CpG-binding domain protein 2 (Homo sapiens), Q9UBB5 | MBD2 binding to methylated oligonucleotide; in the data active = inhibition above about 13%
# Arrestin-AP2 inh = inhibitors of beta-arrestin/AP2 binding, primary screen, biochemical, GPCR trafficking, flow cytometry; 340,000 tested, 0.31% active; FITC-arrestin peptide / GST-AP2 beads; AP2 beta2 appendage carries R879A mutation; inhibition, % at 10 µM; AID 504490, 2011;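 active = inhibition above a set limit, near 3 SD of compounds lacking own fluorescence, cut at about 54% in these data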;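 also: plate controls were DMSO wells for no effect and 5 µM unlabelled arrestin peptide for full effect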
#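 Material – AP2 appendage R879A on GSH beads · Buffer or medium – PBS with 0.05% Tween 20 and 0.1% BSA · Probe or stimulus – fluorescein-tagged arrestin peptide at 50 nM final · Incubation – compound with beads 12 min RT, then probe 1 h RT · Detection – high-throughput flow cytometry of beads, ex 488, em 535 nm · Evaluation – percent response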
# UHRF1 binding = UHRF1 methylated DNA binding inhibitors, primary screen, counter-screen for MBD2 inhibitor project, biochemical, TR-FRET, human UHRF1, single concentration; E3 ubiquitin-protein ligase UHRF1 (Homo sapiens), Q96T88; UHRF1 binding to methylated oligo; inhibition, % at 4.4 µM; 370,000 tested, 0.75% active; AID 687016, 2013; in the data active = inhibition above about 21%;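 also: UHRF1 SRA domain binding a hemimethylated CpG hairpin DNA probe; 0% = median of test compound wells and 100% = reference inhibitor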
# ABHD5-PLIN5 conf = ABHD5-PLIN5 interaction inhibitors, confirmation, biochemical, luminescence; shares compounds with ABHD5 PLIN5 PPI; inhibition, % at 4 µM; 2,200 tested, 67% active; in the data active = inhibition above about 23%;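 also: 0% = DMSO vehicle wells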
# HNF4 split-luc = HNF4 dimerization inhibitors, counter-screen for ABHD5-PLIN5 interaction inhibitor project, biochemical, split-luciferase complementation, luminescence; shares compounds with ABHD5 PLIN5 PPI; inhibition, % at 4 µM; 2,200 tested, 77% active; AID 651674, 2012;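 active = mean inhibition across replicate wells exceeding the computed hit threshold, cut at about 13% in these data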;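 also: light from luciferase halves that rejoin when HNF4 fusion proteins dimerize; 0% = DMSO only wells and the 100% control is not given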
# Target sequence (P41235 whole entry, looked up, the tested form may be a part): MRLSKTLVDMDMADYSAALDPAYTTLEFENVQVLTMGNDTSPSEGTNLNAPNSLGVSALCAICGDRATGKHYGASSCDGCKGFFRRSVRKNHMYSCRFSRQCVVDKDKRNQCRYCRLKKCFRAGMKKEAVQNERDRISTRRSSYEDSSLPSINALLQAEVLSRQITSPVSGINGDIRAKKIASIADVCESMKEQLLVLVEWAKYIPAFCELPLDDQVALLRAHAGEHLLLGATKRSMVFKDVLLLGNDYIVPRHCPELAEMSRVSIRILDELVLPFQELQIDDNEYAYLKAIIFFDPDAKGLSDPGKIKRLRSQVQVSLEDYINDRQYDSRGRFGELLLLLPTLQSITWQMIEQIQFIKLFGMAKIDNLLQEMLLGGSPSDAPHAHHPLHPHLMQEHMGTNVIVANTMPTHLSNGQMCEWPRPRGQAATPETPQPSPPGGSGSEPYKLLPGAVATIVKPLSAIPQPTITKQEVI
# * marks the source's active call; other numbers are inactive results; / = no result given.
SMILES,Rin1 Abl inh,Beta2AR agonist,ABHD5 PLIN5 PPI,MBD2 DNA inh,Arrestin-AP2 inh,UHRF1 binding,ABHD5-PLIN5 conf,HNF4 split-luc
O=C1C=CC(=O)N1c1cccc(-c2ccccc2)c1,-2.6,96.8*,28.4*,-1.3,6.2,1.1,51.2*,94.4*
Cc1cc(N(CCO)CCO)ccc1N=Nc1cc(F)ccc1F,-1.3,-2.1,30.5*,-10.6,18.4,-8.4,22.0*,16.7*
COc1ccc([C@H]2OC(=O)C[C@@H]2C(=O)N2CCN(c3ccccc3F)CC2)cc1OC,/,/,/,1.7,/,1.9,/,/
Brc1ccc2nc(-c3ccco3)c(CC3CCCCC3)n2c1,-13.1,/,23.8*,0.2,/,11.7,28.3*,37.8*
O=C1CC(C(=O)N2CCOCC2)C2(CCCC2)O1 (stereo not drawn),0.4,4.5,2.3,4.8,26.6,4.2,/,/
CCN(CC)C(=O)CSc1nc2ccccc2c(=O)n1OC(C)C,3.0,-0.6,24.1*,5.4,-3.6,2.8,0.6,-1.5
Cc1ccccc1CS(=O)(=O)c1nnc([C@H](Cc2ccccc2)NC(=O)OC(C)(C)C)o1,1.2,61.1*,42.9*,-1.3,6.9,-6.1,57.3*,105.5*
CCOc1ccc(C(=O)NC2C(=O)N3C(C(=O)O)=C(COC(C)=O)CSC23)cc1OCC (stereo not drawn),-3.1,4.7,31.9*,0.6,7.3,1.5,10.8,29.2*
CCSc1nc2ccccc2n1C(=O)c1ccc(S(=O)(=O)N2CCCCC2)cc1,2.6,37.7,5.2,-2.9,-13.7,-2.4,/,/
Cn1cc(CN2CCCC(C(=O)c3cc(F)ccc3F)C2)c2ccccc21 (stereo not drawn),0.1,7.3,2.8,-2.0,0.8,-2.4,/,/
CC(=O)c1ccc(S(=O)(=O)NCCc2csc(-c3cccnc3)n2)cc1,-2.6,-0.7,-0.2,2.4,-11.8,1.8,/,/
COc1cc(/C=C/C(=O)c2ccc(C)cc2)ccc1OCC#N,-2.0,3.8,45.0*,-0.1,1.2,-3.5,72.4*,54.3*
CC(=O)Nc1ccc(C(=O)COC(=O)c2ccco2)c(F)c1,0.8,15.7,-3.2,1.3,-3.2,-2.1,/,/
CC(C)(C)c1ccc(-c2nnc3sc(COc4ccccc4)nn23)cc1,/,/,/,-6.8,/,-0.8,/,/
C/C(Sc1nnc(Cc2ccccc2)o1)=C(\O)c1ccccc1,3.8,-0.7,-10.7,-3.1,-7.0,8.8,/,/
COP(=O)(OC)C(NC(=O)OCc1ccccc1)C(C)C (stereo not drawn),/,/,/,-1.3,/,-1.9,/,/
COc1ccc(CNC(=O)c2nc(S(=O)(=O)Cc3ccccc3)ncc2Cl)cc1,-2.8,27.5,41.0*,3.0,-0.7,0.0,89.1*,103.0*
CCOC(=O)CCCNC(=O)O[C@@H]1CC[C@@]23CCCN2C(=O)CCC[C@H]3C1,/,/,/,-3.1,/,-1.8,/,/
CCC(=O)OCOc1ccc(/C=C2/CCC(CN(C)C)C2=O)cc1 (stereo not drawn),3.4,17.2,50.9*,1.0,34.7,-2.6,95.4*,108.8*

# Screening results from PubChem BioAssay.
